Data published in ChEMBL document CHEMBL3098107, “Synthesis of novel 2-cyano substituted glycyrrhetinic acid derivatives as inhibitors of cancer cells growth and NO production in LPS-activated J-774 cells” (Bioorg Med Chem, 2014).

Tests used:
J774 [1] = experiment: Antiinflammatory activity in mouse J774 cells assessed as inhibition of LPS-induced NO production after 24 hrs by Griess method; type: functional, cell-based; conditions: J774, 24 h
[2] = Cytotoxicity against human KB-3-1 cells assessed as cell survival after 24 hrs by MTT assay; type: functional, cell-based; conditions: KB 3-1, 24 h
In short: (§1)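 Cells in log phase, in DMEM with 10% heat-inactivated FBS, seeded in triplicate. After 24 h adherence, they were exposed to graded doses for 24 h, then to MTT for 3 h. Formazan was dissolved in DMSO and read at 570 nm. IC50 is the concentration giving 50% survival. Three independent experiments, mean ± SEM.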

J774 [3] = experiment: Cytotoxicity against mouse J774 cells assessed as cell survival after 24 hrs by MTT assay; type: cell-based; conditions: J774, 24 h; in short: as §1
J774 [4] = experiment: Selectivity index, ratio of IC50 for mouse J774 cells to IC50 for human KB-3-1 cells; type: functional
In short: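 SI is the IC50 from the J-774 MTT assay divided by the IC50 from the KB-3-1 MTT assay, with both IC50 values from the 24 h assays.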

[5] = Solubility of the compound in DMSO; type: physicochemical

Row | Structure (SMILES) | IC50 (J774 [1]) [µM] | solubility [5] | IC50 [2] [µM] | IC50 (J774 [3]) [µM] | Ratio IC50 (J774 [4])
1 | COC(=O)[C@@]1(C)CC[C@]2(C)CC[C@]3(C)C(=CC(=O)[C@@H]4[C@@]5(C)CC[C@H](O)C(C)(C)[C@@H]5CC[C@]43C)[C@@H]2C1 | > 100 | – | > 100 | > 100 | –
2 | COC(=O)[C@@]1(C)CC[C@]2(C)CC[C@]3(C)[C@H](C(=O)C[C@@H]4[C@@]5(C)CC[C@H](O)C(C)(C)[C@@H]5CC[C@]43C)[C@@H]2C1 | 59.4 | – | 6.8 | 56.1 | 8.3
3 | COC(=O)[C@@]1(C)CC[C@]2(C)CC[C@]3(C)[C@H](C(=O)C[C@@H]4[C@@]5(C)CCC(=O)C(C)(C)[C@@H]5CC[C@]43C)[C@@H]2C1 | 23.4 | – | 25.2 | > 100 | >3.9
4 | COC(=O)[C@@]1(C)CC[C@]2(C)CC[C@]3(C)C(=CC[C@@H]4[C@@]5(C)C=C(C#N)C(=O)C(C)(C)[C@@H]5CC[C@]43C)[C@@H]2C1 | – | Insoluble | – | – | –
5 | COC(=O)[C@@]1(C)CC[C@]2(C)CC[C@]3(C)C(=CC[C@@H]4[C@@]5(C)CC[C@H](O)C(C)(C)[C@@H]5CC[C@]43C)[C@@H]2C1 | – | Insoluble | – | – | –
6 | COC(=O)[C@@]1(C)CC[C@]2(C)CC[C@]3(C)C(=CC[C@@H]4[C@@]5(C)CCC(=O)C(C)(C)[C@@H]5CC[C@]43C)[C@@H]2C1 | – | Insoluble | – | – | –
7 | COC(=O)[C@]1(C)C=C2C3=CC(=O)[C@@H]4[C@@]5(C)CC[C@H](O)C(C)(C)[C@@H]5CC[C@@]4(C)[C@]3(C)CC[C@@]2(C)CC1 | > 100 | – | – | > 100 | –
8 | COC(=O)[C@]1(C)C=C2C3=CC(=O)[C@@H]4[C@@]5(C)CCC(=O)C(C)(C)[C@@H]5CC[C@@]4(C)[C@]3(C)CC[C@@]2(C)CC1 | 16.3 | – | – | 20.1 | –
9 | COC(=O)[C@]1(C)C=C2C3=CC(=O)[C@@H]4[C@@]5(C)C/C(=C/O)C(=O)C(C)(C)[C@@H]5CC[C@@]4(C)[C@]3(C)CC[C@@]2(C)CC1 | 14.5 | – | – | 13.4 | –
10 | COc1ccc2c(c1)c(CC(=O)O)c(C)n2C(=O)c1ccc(Cl)cc1 [INDOMETHACIN] | 29.6 | – | – | > 100 | –

The next lines start with results.

Row | IC50 (J774 [1]) [µM] | solubility [5] | Structure (SMILES) | IC50 [2] [µM] | IC50 (J774 [3]) [µM] | Ratio IC50 (J774 [4])
11 | 0.11 | – | COC(=O)[C@@]1(C)CC[C@]2(C)CC[C@]3(C)[C@H](C(=O)C=C4[C@@]5(C)C=C(C#N)C(=O)C(C)(C)[C@@H]5CC[C@]43C)[C@@H]2C1 | 0.3 | 3.32 | 11
12 | 10.5 | – | COC(=O)[C@@]1(C)CC[C@]2(C)CC[C@]3(C)C(=CC[C@@H]4[C@@]5(C)C/C(=C\O)C(=O)C(C)(C)[C@@H]5CC[C@]43C)[C@@H]2C1 | 40 | > 100 | >2.5
13 | 12.4 | – | COC(=O)[C@@]1(C)CC[C@]2(C)CC[C@]3(C)C(=CC[C@@H]4[C@@]5(C)Cc6cnoc6C(C)(C)[C@@H]5CC[C@]43C)[C@@H]2C1 | > 100 | > 100 | –
14 | 8 | – | COC(=O)[C@@]1(C)CC[C@]2(C)CC[C@]3(C)C(=CC[C@@H]4[C@@]5(C)CC(C#N)=C(O)C(C)(C)[C@@H]5CC[C@]43C)[C@@H]2C1 | 80 | > 100 | >1.3
15 | 5.6 | – | COC(=O)[C@]1(C)C=C2C3=CC(=O)[C@@H]4[C@@]5(C)C=C(C#N)C(=O)C(C)(C)[C@@H]5CC[C@@]4(C)[C@]3(C)CC[C@@]2(C)CC1 | 4 | 7 | 1.8
16 | 2.8 | – | COC(=O)[C@@]1(C)CC[C@]2(C)CC[C@]3(C)[C@H](C(=O)C[C@@H]4[C@@]5(C)C=C(C#N)C(=O)C(C)(C)[C@@H]5CC[C@]43C)[C@@H]2C1 | 5.5 | > 100 | >18.2
17 | 2 | – | COC(=O)[C@@]1(C)CC[C@]2(C)CC[C@]3(C)C(=CC(=O)[C@@H]4[C@@]5(C)C=C(C#N)C(=O)C(C)(C)[C@@H]5CC[C@]43C)[C@@H]2C1 | 20 | > 100 | >5
